Legend:
[1] = target: C-C chemokine receptor type 2 (Homo sapiens, UniProt P41597); test: Binding affinity to human CCR2
Cytochrome P450 2D6 = Cytochrome P450 2D6 (Homo sapiens, UniProt P10635); test: Inhibition of human CYP2D6; type: ADME
[2] = AUC in dog at 10 mg/kg, po; type: ADME, organism-based, Canis lupus familiaris; design: dose 10 mg/kg, route oral; conditions: plasma
Method in brief: (§1)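 Dog pharmacokinetics: oral dosing at 10 mpk in 0.5% methocel and intravenous dosing at 2 mpk in 20% HPbCD. Readouts were systemic clearance, Vdss, oral t1/2 and oral AUC.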

[3] = Clearance in dog at 10 mg/kg, po and 2 mg/kg iv; type: ADME, organism-based, Canis lupus familiaris; conditions: in vivo; method in brief: as §1
Cytochrome P450 3A4 = Cytochrome P450 3A4 (Homo sapiens, UniProt P08684); test: Inhibition of human CYP3A4; type: ADME
Mus musculus [4] = test: Antiinflammatory activity in thioglycollate-induced mouse peritonitis model expressing human CCR2 assessed as inhibition of macrophage infiltration at 3 mg/kg, po bid relative to control; type: functional
Method in brief: (§2)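 Acute inflammation model: peritonitis was induced with thioglycollate in mCCR2 knock-out/hCCR2 knock-in mice. Compound was given orally, and infiltration of macrophages into the peritoneum was measured.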

Cytochrome P450 2C9 = Cytochrome P450 2C9 (Homo sapiens, UniProt P11712); test: Inhibition of human CYP2C9; type: ADME
[5] = Oral bioavailability in dog at 10 mg/kg; type: ADME, organism-based, Canis lupus familiaris; conditions: in vivo
[6] = Half life in dog at 10 mg/kg, po; type: ADME, organism-based, Canis lupus familiaris; design: dose 10 mg/kg, route oral; conditions: in vivo; method in brief: as §1
Mus musculus [7] = test: Antiinflammatory activity in thioglycollate-induced mouse peritonitis model expressing human CCR2 assessed as inhibition of macrophage infiltration administered as po bid; type: functional; method in brief: as §2
[8] = Volume of distribution at steady state in dog at 10 mg/kg, po and 2 mg/kg iv; type: ADME, organism-based, Canis lupus familiaris; conditions: in vivo, read-out: Vdss; method in brief: as §1
Mus musculus [9] = test: Antiinflammatory activity in thioglycollate-induced mouse peritonitis model expressing human CCR2 assessed as inhibition of macrophage infiltration at 1 mg/kg, po bid relative to control; type: functional; method in brief: as §2
Cytochrome P450 2C19 = Cytochrome P450 2C19 (Homo sapiens, UniProt P33261); test: Inhibition of human CYP2C19; type: ADME
Cytochrome P450 1A2 = target: T1, Cytochrome P450 1A2 (Homo sapiens, UniProt P05177); test: Inhibition of human CYP1A2; type: ADME
T1 sequence (P05177 whole entry): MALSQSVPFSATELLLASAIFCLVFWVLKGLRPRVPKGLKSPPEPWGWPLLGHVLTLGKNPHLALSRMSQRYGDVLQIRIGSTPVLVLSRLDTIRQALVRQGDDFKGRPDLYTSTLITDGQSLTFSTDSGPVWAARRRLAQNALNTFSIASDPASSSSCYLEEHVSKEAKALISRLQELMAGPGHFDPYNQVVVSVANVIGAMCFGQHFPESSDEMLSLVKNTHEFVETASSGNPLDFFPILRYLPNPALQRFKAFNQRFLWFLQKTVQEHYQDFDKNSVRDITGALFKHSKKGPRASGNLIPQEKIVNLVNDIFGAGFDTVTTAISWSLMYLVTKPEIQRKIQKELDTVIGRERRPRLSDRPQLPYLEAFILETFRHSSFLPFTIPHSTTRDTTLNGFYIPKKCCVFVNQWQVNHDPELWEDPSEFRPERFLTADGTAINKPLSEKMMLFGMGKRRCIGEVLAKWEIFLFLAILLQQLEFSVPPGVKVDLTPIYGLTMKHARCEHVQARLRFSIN

Mus musculus [10] = test: Antiinflammatory activity in thioglycollate-induced mouse peritonitis model expressing human CCR2 assessed as inhibition of macrophage infiltration at 0.3 mg/kg, po bid relative to control; type: functional; method in brief: as §2
Mus musculus [11] = test: Antiinflammatory activity in thioglycollate-induced mouse peritonitis model expressing human CCR2 assessed as inhibition of macrophage infiltration at 10 mg/kg, po bid relative to control; type: functional; method in brief: as §2
[12] = target: Voltage-gated inwardly rectifying potassium channel KCNH2 (Homo sapiens, UniProt Q12809); test: Binding affinity to human ERG
Chain of Voltage-gated inwardly rectifying potassium channel KCNH2 (Q12809 whole entry): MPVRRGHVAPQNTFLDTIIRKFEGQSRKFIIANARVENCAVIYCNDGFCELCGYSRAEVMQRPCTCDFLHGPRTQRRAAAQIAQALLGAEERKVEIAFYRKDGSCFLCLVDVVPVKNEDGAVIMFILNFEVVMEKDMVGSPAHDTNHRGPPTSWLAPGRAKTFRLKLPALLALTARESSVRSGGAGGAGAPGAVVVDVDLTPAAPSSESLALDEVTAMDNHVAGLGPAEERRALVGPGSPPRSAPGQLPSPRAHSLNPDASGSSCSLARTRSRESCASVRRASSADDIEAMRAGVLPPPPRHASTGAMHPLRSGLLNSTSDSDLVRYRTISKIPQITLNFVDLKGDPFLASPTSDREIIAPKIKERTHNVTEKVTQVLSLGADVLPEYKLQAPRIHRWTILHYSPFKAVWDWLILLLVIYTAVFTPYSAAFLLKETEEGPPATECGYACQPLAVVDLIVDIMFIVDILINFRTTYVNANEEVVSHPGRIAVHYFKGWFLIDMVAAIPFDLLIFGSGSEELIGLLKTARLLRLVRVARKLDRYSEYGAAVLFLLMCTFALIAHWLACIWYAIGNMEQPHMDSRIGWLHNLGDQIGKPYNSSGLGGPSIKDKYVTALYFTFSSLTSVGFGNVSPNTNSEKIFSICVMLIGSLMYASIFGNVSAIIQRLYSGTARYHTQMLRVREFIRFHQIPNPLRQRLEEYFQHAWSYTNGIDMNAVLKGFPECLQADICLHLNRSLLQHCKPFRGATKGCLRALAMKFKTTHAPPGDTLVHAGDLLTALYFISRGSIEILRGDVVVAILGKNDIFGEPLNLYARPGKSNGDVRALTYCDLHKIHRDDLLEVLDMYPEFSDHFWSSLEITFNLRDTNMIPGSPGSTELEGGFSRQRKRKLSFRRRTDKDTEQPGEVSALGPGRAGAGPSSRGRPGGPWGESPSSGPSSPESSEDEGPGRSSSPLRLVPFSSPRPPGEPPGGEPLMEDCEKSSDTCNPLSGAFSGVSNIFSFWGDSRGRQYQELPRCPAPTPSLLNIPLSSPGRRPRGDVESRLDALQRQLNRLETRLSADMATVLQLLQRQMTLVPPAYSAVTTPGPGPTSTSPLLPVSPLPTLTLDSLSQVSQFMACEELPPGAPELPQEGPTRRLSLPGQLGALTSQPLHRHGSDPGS

Chain of C-C chemokine receptor type 2 (P41597 whole entry): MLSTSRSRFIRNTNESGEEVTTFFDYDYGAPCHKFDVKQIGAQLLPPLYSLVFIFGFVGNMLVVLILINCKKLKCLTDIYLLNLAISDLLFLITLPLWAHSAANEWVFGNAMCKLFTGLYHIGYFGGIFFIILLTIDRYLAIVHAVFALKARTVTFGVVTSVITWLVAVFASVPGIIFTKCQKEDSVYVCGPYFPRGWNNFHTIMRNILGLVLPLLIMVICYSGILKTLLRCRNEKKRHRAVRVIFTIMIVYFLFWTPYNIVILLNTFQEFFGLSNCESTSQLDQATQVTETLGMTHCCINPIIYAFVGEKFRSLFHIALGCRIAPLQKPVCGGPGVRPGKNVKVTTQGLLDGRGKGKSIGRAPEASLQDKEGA
Chain of Cytochrome P450 3A4 (P08684 whole entry): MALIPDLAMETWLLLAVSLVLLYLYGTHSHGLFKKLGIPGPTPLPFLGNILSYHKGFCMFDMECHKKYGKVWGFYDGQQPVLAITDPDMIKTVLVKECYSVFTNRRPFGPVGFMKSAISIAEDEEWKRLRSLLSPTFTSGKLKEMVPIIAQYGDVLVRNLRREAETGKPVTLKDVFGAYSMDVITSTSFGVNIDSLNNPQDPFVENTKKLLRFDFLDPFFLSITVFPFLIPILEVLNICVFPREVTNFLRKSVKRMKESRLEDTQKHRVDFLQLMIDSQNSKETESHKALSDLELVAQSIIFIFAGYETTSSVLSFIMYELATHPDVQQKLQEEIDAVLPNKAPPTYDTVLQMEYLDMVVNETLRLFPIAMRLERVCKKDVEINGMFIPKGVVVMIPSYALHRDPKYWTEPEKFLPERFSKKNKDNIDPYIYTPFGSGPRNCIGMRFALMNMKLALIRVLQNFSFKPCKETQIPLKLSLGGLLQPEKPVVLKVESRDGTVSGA
Chain of Cytochrome P450 2D6 (P10635 whole entry): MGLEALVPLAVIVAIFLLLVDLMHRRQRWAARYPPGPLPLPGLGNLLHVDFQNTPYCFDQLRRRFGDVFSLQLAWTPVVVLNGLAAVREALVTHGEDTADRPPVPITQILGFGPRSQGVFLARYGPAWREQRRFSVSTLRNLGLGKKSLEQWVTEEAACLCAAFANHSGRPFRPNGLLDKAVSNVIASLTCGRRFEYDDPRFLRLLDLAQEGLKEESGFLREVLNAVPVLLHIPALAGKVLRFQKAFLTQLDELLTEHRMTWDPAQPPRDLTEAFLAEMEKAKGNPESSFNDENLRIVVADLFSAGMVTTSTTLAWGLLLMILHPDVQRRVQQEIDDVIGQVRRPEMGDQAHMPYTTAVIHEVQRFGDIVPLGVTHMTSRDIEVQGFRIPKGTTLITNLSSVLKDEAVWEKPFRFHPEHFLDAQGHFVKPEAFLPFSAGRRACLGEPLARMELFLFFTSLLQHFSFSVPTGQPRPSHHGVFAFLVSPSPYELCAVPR
Chain of Cytochrome P450 2C19 (P33261 whole entry): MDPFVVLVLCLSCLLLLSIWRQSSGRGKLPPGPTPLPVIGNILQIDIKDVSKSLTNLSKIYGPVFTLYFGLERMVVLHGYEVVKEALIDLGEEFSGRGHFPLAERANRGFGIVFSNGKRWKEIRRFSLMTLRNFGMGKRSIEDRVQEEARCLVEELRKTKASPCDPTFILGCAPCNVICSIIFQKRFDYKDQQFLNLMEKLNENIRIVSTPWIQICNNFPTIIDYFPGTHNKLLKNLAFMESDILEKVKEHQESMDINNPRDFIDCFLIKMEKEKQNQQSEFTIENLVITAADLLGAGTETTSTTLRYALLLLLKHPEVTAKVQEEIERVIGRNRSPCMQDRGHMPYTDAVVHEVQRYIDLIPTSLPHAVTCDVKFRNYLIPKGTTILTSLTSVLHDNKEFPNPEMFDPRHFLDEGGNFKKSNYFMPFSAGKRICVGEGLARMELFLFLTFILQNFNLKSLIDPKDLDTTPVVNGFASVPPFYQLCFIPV
Chain of Cytochrome P450 2C9 (P11712 whole entry): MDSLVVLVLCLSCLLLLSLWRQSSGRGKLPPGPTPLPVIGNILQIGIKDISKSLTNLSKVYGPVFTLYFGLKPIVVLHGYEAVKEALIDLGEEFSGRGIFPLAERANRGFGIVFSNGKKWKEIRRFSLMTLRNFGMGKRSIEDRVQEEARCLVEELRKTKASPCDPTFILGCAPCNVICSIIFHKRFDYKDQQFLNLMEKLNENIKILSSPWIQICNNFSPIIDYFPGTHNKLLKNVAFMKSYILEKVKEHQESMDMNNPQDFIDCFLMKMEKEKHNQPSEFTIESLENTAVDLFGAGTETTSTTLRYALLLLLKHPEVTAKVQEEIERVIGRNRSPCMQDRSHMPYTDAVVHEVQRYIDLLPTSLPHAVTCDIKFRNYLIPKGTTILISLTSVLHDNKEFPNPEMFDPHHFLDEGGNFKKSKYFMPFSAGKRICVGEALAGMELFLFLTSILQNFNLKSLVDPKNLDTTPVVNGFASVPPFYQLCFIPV

SMILES	IC50 [1] [nM]	IC50 [12] [nM]	other results
CO[C@@H]1COCC[C@@H]1N[C@@H]1C[C@H]2CCC[C@@]2(C(=O)N2CCc3ncc(C(F)(F)F)cc3C2)C1	–	–	IC50 (Cytochrome P450 2D6): > 10000 nM; AUC [2]: 12100 ng·h/mL; clearance [3]: 15.2 mL/min/kg; IC50 (Cytochrome P450 3A4): 7500 nM; inhibition in vivo at 3 mg/kg (Mus musculus [4]): 100%; IC50 (Cytochrome P450 2C9): > 10000 nM; bioavailability [5]: 100%; half-life [6]: 3.4 h; ED50 (Mus musculus [7]): 0.1 mg/kg; Vd [8]: 2.3 L/kg; inhibition in vivo at 1 mg/kg (Mus musculus [9]): 100%; IC50 (Cytochrome P450 2C19): > 10000 nM; IC50 (Cytochrome P450 1A2): > 10000 nM; inhibition in vivo at 0.3 mg/kg (Mus musculus [10]): 89%; inhibition in vivo at 10 mg/kg (Mus musculus [11]): 101%
CCC(CC)N[C@@H]1C[C@H]2CCC[C@@]2(C(=O)N2CCc3ncc(C(F)(F)F)cc3C2)C1	3300	> 50000	–
O=C(N1CCc2ncc(C(F)(F)F)cc2C1)[C@@]12CCC[C@@H]1C[C@@H](NC1CCCC1)C2	2330	33500	–
O=C(N1CCc2ncc(C(F)(F)F)cc2C1)[C@@]12CCC[C@@H]1C[C@@H](NC1CCCCC1)C2	1530	–	–
O=C(N1CCc2ncc(C(F)(F)F)cc2C1)[C@@]12CCC[C@@H]1C[C@@H](NC1CCS(=O)(=O)CC1)C2	3560	–	–
O=C(N1CCc2ncc(C(F)(F)F)cc2C1)[C@@]12CCC[C@@H]1C[C@@H](NCC1CCOCC1)C2	> 25000	47000	–
O=C(N[C@@H]1C[C@H]2CCC[C@@]2(C(=O)N2CCc3ncc(C(F)(F)F)cc3C2)C1)C1CCOCC1	> 25000	> 50000	–
O=C(N1CCc2ncc(C(F)(F)F)cc2C1)[C@@]12CCCC[C@@H]1C[C@@H](NC1CCOCC1)C2	7930	38900	–
COC1COCCC1N[C@@H]1C[C@H]2C[C@H](N(C)C)C[C@@]2(C(=O)N2CCc3ncc(C(F)(F)F)cc3C2)C1 (mixture of isomers)	8090	–	–
COC1COCCC1N[C@@H]1C[C@H]2CCC[C@@]2(C(=O)N2CCc3ccc(C#N)cc3C2)C1 (mixture of isomers)	1800	–	–
COC1COCCC1N[C@@H]1C[C@H]2C[C@H](C(F)(F)F)C[C@@]2(C(=O)N2CCc3ncc(C(F)(F)F)cc3C2)C1 (mixture of isomers)	1260	–	–
COC1COCCC1N[C@@H]1C[C@H]2CCC[C@@]2(C(=O)N2CCc3ncccc3C2)C1 (mixture of isomers)	> 25000	–	–
COC1COCCC1N[C@@H]1C[C@H]2CCC[C@@]2(C(=O)N2CCc3ncc([N+](=O)[O-])cc3C2)C1 (mixture of isomers)	1500	–	–
COc1cnc2c(c1)CN(C(=O)[C@@]13CCC[C@@H]1C[C@@H](NC1CCOCC1OC)C3)CC2 (mixture of isomers)	> 25000	–	–
COC1COCCC1N[C@@H]1C[C@H]2CCC[C@@]2(C(=O)N2CCc3ncc(OC(C)C)cc3C2)C1 (mixture of isomers)	5600	–	–
COC1COCCC1N[C@@H]1C[C@H]2CCC[C@@]2(C(=O)N2CCc3ccc(F)cc3C2)C1 (mixture of isomers)	4400	–	–

Continued, in another order:

IC50 [1] [nM]	SMILES	IC50 [12] [nM]	other results
247	COC1COCCC1N[C@@H]1C[C@H]2C[C@@H](N(C)C)C[C@@]2(C(=O)N2CCc3ncc(C(F)(F)F)cc3C2)C1 (stereo not given in full)	–	–
699	O=C(N1CCc2ncc(C(F)(F)F)cc2C1)[C@@]12CCC[C@@H]1C[C@@H](NC1CCCCCC1)C2	–	–
874	O=C(N1CCc2ncc(C(F)(F)F)cc2C1)[C@@]12CCC[C@@H]1C[C@@H](NC1CCSCC1)C2	23100	–
125	O=C(N1CCc2ncc(C(F)(F)F)cc2C1)[C@@]12CCC[C@@H]1C[C@@H](NC1CCOCC1)C2	25700	–
200	COC1COCCC1N[C@@H]1C[C@H]2C[C@@H](OC)C[C@@]2(C(=O)N2CCc3ncc(C(F)(F)F)cc3C2)C1 (mixture of isomers)	> 50000	–
16	COC1COCCC1N[C@@H]1C[C@H]2CCC[C@@]2(C(=O)N2CCc3ccc(OC(F)(F)F)cc3C2)C1 (mixture of isomers)	–	–
95	COC1COCCC1N[C@@H]1C[C@H]2CC(F)(F)C[C@@]2(C(=O)N2CCc3ncc(C(F)(F)F)cc3C2)C1 (mixture of isomers)	> 50000	–
23	COC1COCCC1N[C@@H]1C[C@H]2C[C@H](F)C[C@@]2(C(=O)N2CCc3ncc(C(F)(F)F)cc3C2)C1 (mixture of isomers)	–	–
150	COC1COCCC1N[C@@H]1C[C@H]2C[C@@H](F)C[C@@]2(C(=O)N2CCc3ncc(C(F)(F)F)cc3C2)C1 (mixture of isomers)	–	–
20	COC1COCCC1N[C@@H]1C[C@H]2C[C@H](Cl)C[C@@]2(C(=O)N2CCc3ncc(C(F)(F)F)cc3C2)C1 (mixture of isomers)	> 50000	–
45	COC1COCCC1N[C@@H]1C[C@H]2C[C@@H](Cl)C[C@@]2(C(=O)N2CCc3ncc(C(F)(F)F)cc3C2)C1 (mixture of isomers)	> 50000	–
263	COC1COCCC1N[C@@H]1C[C@H]2C[C@@H](C(F)(F)F)C[C@@]2(C(=O)N2CCc3ncc(C(F)(F)F)cc3C2)C1 (mixture of isomers)	–	–
88	COC1COCCC1N[C@@H]1C[C@H]2C[C@H](C(N)=O)C[C@@]2(C(=O)N2CCc3ncc(C(F)(F)F)cc3C2)C1 (mixture of isomers)	–	–
130	COC1COCCC1N[C@@H]1C[C@H]2C[C@@H](C(N)=O)C[C@@]2(C(=O)N2CCc3ncc(C(F)(F)F)cc3C2)C1 (mixture of isomers)	–	–
59	COC1COCCC1N[C@@H]1C[C@H]2C[C@H](O)C[C@@]2(C(=O)N2CCc3ncc(C(F)(F)F)cc3C2)C1 (mixture of isomers)	> 50000	–
58	COC1COCCC1N[C@@H]1C[C@H]2C[C@@H](O)C[C@@]2(C(=O)N2CCc3ncc(C(F)(F)F)cc3C2)C1 (mixture of isomers)	> 50000	–
210	COC1COCCC1N[C@@H]1C[C@H]2C[C@H](OC)C[C@@]2(C(=O)N2CCc3ncc(C(F)(F)F)cc3C2)C1 (mixture of isomers)	> 50000	–
1100	COC1COCCC1N[C@@H]1C[C@H]2CCC[C@@]2(C(=O)N2CCc3ncc(Cl)cc3C2)C1 (mixture of isomers)	–	–
200	COC1COCCC1N[C@@H]1C[C@H]2CCC[C@@]2(C(=O)N2CCc3ncc(Br)cc3C2)C1 (mixture of isomers)	–	–
400	COC1COCCC1N[C@@H]1C[C@H]2CCC[C@@]2(C(=O)N2CCc3ccc(Cl)cc3C2)C1 (mixture of isomers)	42400	–
290	COC1COCCC1N[C@@H]1C[C@H]2CCC[C@@]2(C(=O)N2CCc3ccc(Br)cc3C2)C1 (mixture of isomers)	20300	–
34	COC1COCCC1N[C@@H]1C[C@H]2CCC[C@@]2(C(=O)N2CCc3ccc(C(F)(F)F)cc3C2)C1 (mixture of isomers)	27600	–
1070	COC1COCCC1N[C@@H]1C[C@H]2CCCC[C@@]2(C(=O)N2CCc3ncc(C(F)(F)F)cc3C2)C1 (mixture of isomers)	–	–
